Screening data deposited in PubChem BioAssay by several laboratories.
SR-BI HDL uptake – inhibitors of SR-BI mediated HDL lipid uptake, primary screen, ldlA[mSR-BI] cells, fluorescence, single point; inhibition, % at 12.5 µM; AID 488896, 2010; Scavenger receptor class B member 1 (Mus musculus), Q61009; ldlA[mSR-BI] CHO cells, DiI-HDL uptake fluorescence, 3 h; actives 0.96% (n = 320,000);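 active = mean replicate inhibition of at least 70% and a set share of replicates each scoring 70 or more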;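 note: 0% = median of neutral control wells and 100% = median of positive control wells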
Target sequence (Q61009 whole entry, looked up): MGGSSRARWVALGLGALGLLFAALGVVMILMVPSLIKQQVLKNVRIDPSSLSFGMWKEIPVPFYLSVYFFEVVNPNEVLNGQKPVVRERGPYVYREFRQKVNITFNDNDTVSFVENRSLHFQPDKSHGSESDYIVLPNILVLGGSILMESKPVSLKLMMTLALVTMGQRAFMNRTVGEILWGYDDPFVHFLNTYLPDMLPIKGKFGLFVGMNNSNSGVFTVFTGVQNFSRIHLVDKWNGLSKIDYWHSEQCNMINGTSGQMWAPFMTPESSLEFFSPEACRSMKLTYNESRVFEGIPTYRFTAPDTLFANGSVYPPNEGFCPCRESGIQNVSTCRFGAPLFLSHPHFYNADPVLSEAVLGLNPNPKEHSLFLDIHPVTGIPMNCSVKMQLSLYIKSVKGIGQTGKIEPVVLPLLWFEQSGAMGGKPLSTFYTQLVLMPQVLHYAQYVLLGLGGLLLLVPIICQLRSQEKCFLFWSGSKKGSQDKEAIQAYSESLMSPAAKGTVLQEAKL
Calb FLC – C. albicans growth inhibition with fluconazole, primary screen, CaCi-2 strain, Alamar Blue fluorescence | C. albicans CaCi-2 + fluconazole, 48 h | actives 0.57% (n = 300,000) | growth inhibition, % (no concentration beside the values);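 active = growth inhibition above about 58% in most replicates, limit read from the data, passing the limit was not always enough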;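 note: all wells also contain fluconazole at 8 µg/ml as a sub-toxic cotreatment; 0% = median of DMSO wells and 100% = median of geldanamycin control wells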
beta cell repl – inducers of MIN6 beta-cell proliferation, primary screen, ATP luminescence, uHTS; MIN6 cells proliferation, ATPlite luminescence, 48 h; cells starved in 0.2% serum; 100% = growth in 10% serum; proliferation, % at 10 µM; actives 0.29% (n = 330,000);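 active = compounds whose signal lies at least 3.5 SD above the mean of all wells on their plate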;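 note: 0% = DMSO-treated cells in low-serum medium and 100% = 10% serum control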
SR-BI uptake up – activators of SR-BI mediated DiI-HDL uptake, primary screen, ldlA[mSR-BI] CHO cells, DiI fluorescence | 3 h; 100 = double the neutral-control signal | activation, % at 12.5 µM | actives 0.096% (n = 320,000);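 active = mean replicate activation of at least 60% and every replicate at or above 60%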;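 note: 0% = median plate neutral-control signal and 100% = twice that signal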
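Material: SR-BI-overexpressing, LDLR-lacking CHO cells; schedule: compound exposure 3 h, 37 °C; reagent: DiI-labelled HDL at 10 µg/mL final; technique: bottom-read fluorescence, 550/595 nm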
Ins promoter up – insulin promoter activators in MIN6 cells, imaging, high-content screening, mouse beta cells; MIN6 insulin promoter-GFP reporter; stronger effect = higher value; z-score at 5 µM; actives 0.3% (n = 190,000); AID 1625, 2009;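 active = z-score above 3 at 5 µM with at least 500 cells counted in the well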
m5-HT2A agonist – mouse Htr2a agonists via beta-arrestin recruitment, primary screen, cell-based, luminescence; 5-hydroxytryptamine receptor 2A (Mus musculus), P35363; CHO-K1 mHTR2A beta-arrestin complementation; percent of 30 µM serotonin response; activation, % at 7.6 µM; actives 0.66% (n = 360,000); AID 624169, 2012;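 active = activation above a run cutoff, the mean activation of all tested compounds plus 3 SD, cut at about 14% in these data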;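 note: 0% = plate median of compound wells and 100% = 30 µM serotonin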
OPRM1 ag – OPRM1 agonists via beta-arrestin recruitment, confirmation, counter-screen for mouse HTR2A agonist project, cell-based, luminescence, single concentration; shares compounds with m5-HT2A agonist; actives 5.3% (n = 2,300); AID 624380, 2012; activation, % at 9.3 µM; U2OS OPRM1 beta-arrestin PathHunter; DMSO 0%, DAMGO 9.3 µM 100%;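 active = mean activation above the mean of DMSO-only wells plus 3 SD, cut at about 0.5% in these data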
m5-HT2A ag conf – mouse HTR2A agonists, beta-arrestin recruitment, confirmation, cell-based, luminescence, CHO-K1 PathHunter, triplicate | shares compounds with m5-HT2A agonist | DMSO 0%, 30 µM serotonin 100% | activation, % at 7.6 µM | actives 19% (n = 2,300);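 active = mean activation across triplicates above the hit threshold derived in the original primary screen, cut at about 15% in these data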
* = called active by the depositor; nt = no result shown. A selection: hits, their analogues and other compounds. The true share with any hit is near 2.4%.

SMILES	SR-BI HDL uptake	Calb FLC	beta cell repl	SR-BI uptake up	Ins promoter up	m5-HT2A agonist	OPRM1 ag	m5-HT2A ag conf
CC(C)NC(=O)C1(C)CSCC(=O)N1CCCN1CCOCC1 (stereo not given)	nt	nt	nt	nt	nt	-0.3	nt	nt
O=C(c1ccc(-n2cncn2)c([N+](=O)[O-])c1)N1CCN(S(=O)(=O)c2c(F)cccc2F)CC1	-0.8	6.2	-1.9	0.8	nt	15.9*	-0.3	-2.7
Cc1cccc(OCC(O)CN2CCN(c3ccccn3)CC2)c1C (stereo not given)	21.5	-4.1	-2.1	-21.5	nt	18.9*	-0.6	40.2*
CCCCn1nnnc1C(c1cc2ccccc2o1)N1CCN(C(=O)OCC)CC1 (stereo not given)	nt	nt	nt	nt	nt	16.9*	-0.6	-4.6
COc1cccc(-c2nc(NC3CCCC3)c3ccccc3n2)c1O	82.5*	23.6	-5.0	-82.5	nt	77.5*	-0.1	81.2*
O=C(N/N=C1\CC2CC=CC12)c1ccc(Br)cc1 (stereo not given)	-15.2	-9.8	0.5	15.2	-0.6	-3.4	nt	nt
CC(C)(C)c1ccc(O)c(N=Cc2cc(Br)ccc2O)c1	10.9	-20.5	-5.5	-10.9	0.55	49.4*	0.0	2.2
COc1ccc(Br)cc1/C=C/C(=O)Nc1c(C)cccc1C	61.5	-2.6	-4.8	-61.5	0.05	-4.9	nt	nt
Cc1ccc(CN2CCNC(=O)C2CC(=O)O)o1 (stereo not given)	-7.7	2.5	-3.8	7.7	0.66	21.4*	-0.6	-4.2
Cc1cccc(-c2ccc3[nH]c4c(c3c2)CCN2C[C@H]3[C@H](C)ON(C)[C@H]3C[C@@H]42)c1	nt	nt	nt	nt	nt	8.4	nt	nt
CCOC(=O)c1cc2c(c(-c3ccccc3)n1)[C@H](CCO)N(S(=O)(=O)C(C)(C)C)C2	23.0	nt	nt	-23.0	nt	2.3	nt	nt
O=C(NCc1ccco1)Nc1nnc([C@H]2C[C@H](O)[C@@H](CO)O2)s1	nt	nt	nt	nt	nt	4.3	nt	nt
Cc1cc(=O)[nH]c2sc(C(=O)N3c4ccccc4CC3C)c(N)c12 (stereo not given)	-4.7	nt	-0.3	4.7	nt	5.7	nt	nt
CC1Sc2ccc(S(=O)(=O)N3CCC(C(=O)NCCc4ccccc4)CC3)cc2NC1=O (stereo not given)	-14.7	-7.7	-0.5	14.7	nt	0.0	nt	nt
COc1ccc(OC)c2c1sc(=NC(=O)C(C)(C)C)n2C	-25.8	1.1	0.8	25.8	-0.64	4.8	nt	nt
O=C(Nc1cc(C(F)(F)F)cc(C(F)(F)F)c1)[C@H]1O[C@@H](n2ccc(=O)[nH]c2=O)[C@H](O)[C@@H]1O	nt	nt	nt	nt	nt	-0.2	nt	nt
O=C(NC(=S)Nn1cnc2c(cnn2-c2ccccc2)c1=O)c1ccc(Cl)cc1	-4.1	101.1*	4.9	4.1	0.51	41.7*	-0.3	0.1
Oc1ccc(CN2CCc3ccccc3C2)c2cccnc12	-30.0	5.0	-6.2	30.0	-6.11	-6.6	nt	nt
O=C(NCC1CCCO1)C1CCN(S(=O)(=O)c2ccc(Br)cc2)CC1 (stereo not given)	0.2	-0.7	-0.5	-0.2	nt	6.8	nt	nt
CN(CC(=O)Nc1ccccc1Br)C(=O)c1cc2c(s1)CCCCC2	-6.8	-4.7	-4.5	6.8	nt	17.1*	-0.3	0.4
O=C(Nc1ccncc1Cl)c1ccncc1	2.6	1.6	-2.6	-2.6	nt	-2.3	nt	nt
Oc1ccc(Cl)c(CN2CCN(c3ncc(Cc4ccccc4)cn3)CC2)c1	nt	nt	nt	nt	nt	2.9	nt	nt
Cc1cc(OCC(=O)OCC(=O)NCc2ccco2)ccc1Cl	-47.1	2.0	-2.1	47.1	nt	14.5*	-0.6	-2.5
CCOC1=C2[C@@H](CN(S(=O)(=O)c3ccc(C)cc3)[C@H]2c2ccc(Cl)cc2)[C@H]2C(=O)N(c3ccccc3)C(=O)[C@H]2C1	nt	nt	nt	nt	nt	21.1*	-0.7	-2.2
O=C(Nc1ccc(S(=O)(=O)N2C[C@@H]3C[C@@H](C2)c2cccc(=O)n2C3)cc1)c1ccc(F)cc1	16.7	nt	-2.9	-16.7	nt	1.8	nt	nt
SMILES	SR-BI HDL uptake	Calb FLC	beta cell repl	SR-BI uptake up	Ins promoter up	m5-HT2A agonist	OPRM1 ag	m5-HT2A ag conf
Cn1nc(C(C)(C)C)cc1C(=O)N1CCCCC1c1cc(C(=O)NCc2cccnc2)no1 (stereo not given)	nt	nt	nt	nt	nt	14.5*	-0.2	0.5
CCN1CCN(C(=O)C2CCN(C(=O)Nc3ccccc3)CC2)CC1	-10.1	nt	-1.4	10.1	nt	5.9	nt	nt
CCCC(=O)Nc1nc(-c2ccc3c(c2)OCCO3)cs1	3.6	nt	-1.0	-3.6	nt	16.5*	-0.7	-5.6
CCOC(=O)c1nn(-c2ccc(OCC)cc2)c2nc(-c3ccco3)c(C#N)c(=O)n12	20.8	1.6	-2.6	-20.8	-0.74	2.5	nt	nt
COC(=O)C(Sc1ccc(Cl)cc1)C1SC(=S)N(Cc2ccccc2)C1=O (stereo not given)	nt	nt	nt	nt	nt	1.1	nt	nt
BrC(=C\c1ccccc1)/C=N/Nc1ccc2nncn2n1	9.5	-4.0	4.2	-9.5	0.46	-6.7	nt	nt
CCCC(=O)Nc1cccc(-c2nc3ccccc3c(=O)o2)c1	0.0	-4.4	-4.5	0.0	0.66	15.0*	-0.2	-1.3
COCCCNC(=O)CN1C(=O)CSc2ncccc21	-1.0	-6.2	-1.6	1.0	0.81	18.0*	-0.5	-4.0
CCOC(=O)CN1C(=O)N[C@@H](c2cccc(C(F)(F)F)c2)[C@H](C(C)=O)[C@H]1C	-3.7	-8.0	-1.0	3.7	nt	18.4*	-0.5	-4.3
COC(=O)C1=C(C)N(CCc2c[nH]c3ccc(OC)cc23)C(=O)C1	-8.9	9.4	-1.4	8.9	-0.18	17.2*	-0.5	-0.2
NC(=O)c1nsc(C(=O)N(c2ccccc2F)C(C(=O)NCc2ccc(F)cc2)c2ccc(O)cc2)c1N (stereo not given)	7.4	1.0	-1.0	-7.4	nt	22.6*	-0.3	2.2
CC(=O)Nc1ccc(SCCN2CC[C@@H](O)CCC2=O)cc1	-28.8	nt	-2.4	28.8	nt	30.1*	-0.6	-3.7
